Values joined by “and” are separate entries in the source; they are usually repeats but may differ in a detail not shown here. Identical values can stand only once.
Test system: U2OS
Assay: Multiplex assay against U2OS
Assay type: toxicity, cell-based
Conditions: human
How it was run: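 On a CQ1 microscope at 37°C and 5% CO2, live cells were imaged after compound addition. They had been stained at seeding with Hoechst33342, BioTracker Green Microtubule Cytoskeleton Dye, MitoTracker Red and Annexin V Alexa Fluor 680. CellPathfinder machine-learning gating assigned cells to Hoechst high-intensity objects or normal cells, normal cells to healthy, pyknosed or fragmented nuclei, and pyknosed cells to mitotic or apoptotic. Tubulin, mitochondrial-mass and membrane-permeability phenotypes are per cents of healthy-nucleus cells.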

[1] = 12 h, 1 µM, compound concentration 1 uM, replicate 1
[2] = 12 h, 1 µM, compound concentration 1 uM, replicate 2
[3] = 12 h, 10 µM, compound concentration 10 uM, replicate 1
[4] = 12 h, 10 µM, compound concentration 10 uM, replicate 2
[5] = 24 h, 1 µM, compound concentration 1 uM, replicate 1
[6] = 24 h, 1 µM, compound concentration 1 uM, replicate 2
[7] = 24 h, 10 µM, compound concentration 10 uM, replicate 1
[8] = 24 h, 10 µM, compound concentration 10 uM, replicate 2
[9] = 48 h, 1 µM, compound concentration 1 uM, replicate 1
[10] = 48 h, 1 µM, compound concentration 1 uM, replicate 2
[11] = 48 h, 10 µM, compound concentration 10 uM, replicate 1
[12] = 48 h, 10 µM, compound concentration 10 uM, replicate 2

Nc1c(C(=O)NCc2ccc(C(=O)NCCCC3CCCCC3)cc2)cnn1-c1ccccc1 [SR-318]
Population Apoptotic (%) [1]: 42% and 23% and 30%
Population Fragmented Nuclei (%) [1]: 5% and 10% and 6%
Population Healthy Nuclei (%) [1]: 85% and 78% and 81%
Population Hoechst High Intensity Objects (%) [1]: 3%
Population Membrane Permeable-Phenotype (%) [1]: 4% and 3%
Population Mitochondria Different-Phenotype (%) [1]: 9% and 6%
Population Mitotic Cells (%) [1]: 57% and 76% and 69%
Population Normal (%) [1]: 96%
Population Pyknosed Nuclei (%) [1]: 9% and 10% and 12%
Population Tubulin-Different-Phenotype (%) [1]: 52% and 44%
Total Cell Count [1]: 171 and 322 and 200
Population Fragmented Nuclei (%) [2]: 9% and 3%
Population Healthy Nuclei (%) [2]: 83% and 75% and 91%
Population Membrane Permeable-Phenotype (%) [2]: 6% and 5%
Population Mitochondria Different-Phenotype (%) [2]: 8%
Population Mitotic Cells (%) [2]: 50% and 87% and 100%
Population Normal (%) [2]: 95% and 73%
Population Tubulin-Different-Phenotype (%) [2]: 19% and 25% and 11%
Total Cell Count [2]: 63 and 91 and 118
Population Apoptotic (%) [3]: 61% and 58% and 42%
Population Fragmented Nuclei (%) [3]: 6% and 14% and 11%
Population Healthy Nuclei (%) [3]: 74% and 65% and 67%
Population Hoechst High Intensity Objects (%) [3]: 2% and 8% and 5%
Population Membrane Permeable-Phenotype (%) [3]: 8% and 5% and 2%
Population Mitochondria Different-Phenotype (%) [3]: 57% and 50% and 60%
Population Mitotic Cells (%) [3]: 38% and 41% and 57%
Population Normal (%) [3]: 97% and 91% and 94%
Population Pyknosed Nuclei (%) [3]: 18% and 20% and 21%
Population Tubulin-Different-Phenotype (%) [3]: 39% and 47% and 40%
Total Cell Count [3]: 186 and 329 and 402
Population Apoptotic (%) [4]: 45% and 22% and 33%
Population Fragmented Nuclei (%) [4]: 17% and 15% and 12%
Population Healthy Nuclei (%) [4]: 69% and 58% and 72%
Population Hoechst High Intensity Objects (%) [4]: 7% and 1% and 10%
Population Membrane Permeable-Phenotype (%) [4]: 10% and 7% and 3%
Population Mitochondria Different-Phenotype (%) [4]: 55% and 51%
Population Mitotic Cells (%) [4]: 54% and 77% and 66%
Population Normal (%) [4]: 92% and 98% and 89%
Population Pyknosed Nuclei (%) [4]: 13% and 25% and 15%
Population Tubulin-Different-Phenotype (%) [4]: 50% and 56% and 67%
Total Cell Count [4]: 71 and 90 and 91
Population Apoptotic (%) [5]: 35% and 34% and 21%
Population Fragmented Nuclei (%) [5]: 5% and 8%
Population Healthy Nuclei (%) [5]: 85%
Population Hoechst High Intensity Objects (%) [5]: 0% and 3%
Population Membrane Permeable-Phenotype (%) [5]: 1% and 4% and 2%
Population Mitochondria Different-Phenotype (%) [5]: 5% and 6% and 8%
Population Mitotic Cells (%) [5]: 64% and 65% and 78%
Population Normal (%) [5]: 99% and 96%
Population Pyknosed Nuclei (%) [5]: 9% and 10%
Population Tubulin-Different-Phenotype (%) [5]: 59% and 20% and 47%
Total Cell Count [5]: 185 and 423 and 237
Population Apoptotic (%) [6]: 25%
Population Fragmented Nuclei (%) [6]: 6% and 3% and 4%
Population Healthy Nuclei (%) [6]: 80% and 84% and 75%
Population Membrane Permeable-Phenotype (%) [6]: 8% and 5%
Population Mitochondria Different-Phenotype (%) [6]: 13% and 12% and 7%
Population Mitotic Cells (%) [6]: 75%
Population Normal (%) [6]: 94% and 97% and 77%
Population Pyknosed Nuclei (%) [6]: 13% and 11% and 19%
Population Tubulin-Different-Phenotype (%) [6]: 22% and 14% and 23%
Total Cell Count [6]: 67 and 130 and 97
Population Apoptotic (%) [7]: 55% and 58% and 61%
Population Fragmented Nuclei (%) [7]: 12% and 5%
Population Healthy Nuclei (%) [7]: 67% and 74% and 61%
Population Hoechst High Intensity Objects (%) [7]: 8% and 4%
Population Membrane Permeable-Phenotype (%) [7]: 4% and 2% and 0%
Population Mitochondria Different-Phenotype (%) [7]: 55% and 53% and 63%
Population Mitotic Cells (%) [7]: 44% and 41% and 38%
Population Normal (%) [7]: 91% and 95%
Population Pyknosed Nuclei (%) [7]: 19%
Population Tubulin-Different-Phenotype (%) [7]: 36% and 24%
Total Cell Count [7]: 409 and 192 and 426
Population Apoptotic (%) [8]: 28% and 44% and 46%
Population Fragmented Nuclei (%) [8]: 13% and 17% and 14%
Population Healthy Nuclei (%) [8]: 65% and 62% and 66%
Population Hoechst High Intensity Objects (%) [8]: 1% and 7%
Population Membrane Permeable-Phenotype (%) [8]: 9% and 7% and 3%
Population Mitochondria Different-Phenotype (%) [8]: 58% and 57% and 66%
Population Mitotic Cells (%) [8]: 71% and 55% and 53%
Population Normal (%) [8]: 98% and 92%
Population Pyknosed Nuclei (%) [8]: 21% and 20% and 18%
Population Tubulin-Different-Phenotype (%) [8]: 41% and 30% and 61%
Total Cell Count [8]: 104 and 67 and 97
Population Apoptotic (%) [9]: 44% and 47% and 55%
Population Fragmented Nuclei (%) [9]: 3% and 8%
Population Healthy Nuclei (%) [9]: 87% and 83%
Population Hoechst High Intensity Objects (%) [9]: 0% and 2%
Population Membrane Permeable-Phenotype (%) [9]: 2% and 1%
Population Mitochondria Different-Phenotype (%) [9]: 5% and 8% and 7%
Population Mitotic Cells (%) [9]: 55% and 52% and 44%
Population Normal (%) [9]: 99% and 97%
Population Pyknosed Nuclei (%) [9]: 8% and 9% and 7%
Population Tubulin-Different-Phenotype (%) [9]: 69% and 56% and 24%
Total Cell Count [9]: 247 and 369 and 658
Population Apoptotic (%) [10]: 28% and 40% and 26%
Population Fragmented Nuclei (%) [10]: 7% and 5% and 2%
Population Healthy Nuclei (%) [10]: 86% and 84%
Population Membrane Permeable-Phenotype (%) [10]: 10% and 9% and 3%
Population Mitochondria Different-Phenotype (%) [10]: 14% and 9%
Population Mitotic Cells (%) [10]: 71% and 60% and 73%
Population Normal (%) [10]: 95% and 98% and 83%
Population Pyknosed Nuclei (%) [10]: 5% and 6% and 13%
Population Tubulin-Different-Phenotype (%) [10]: 28% and 20% and 25%
Total Cell Count [10]: 93 and 175 and 144
Population Apoptotic (%) [11]: 70% and 73% and 60%
Population Fragmented Nuclei (%) [11]: 7%
Population Healthy Nuclei (%) [11]: 76% and 61%
Population Hoechst High Intensity Objects (%) [11]: 2% and 4%
Population Membrane Permeable-Phenotype (%) [11]: 2% and 0%
Population Mitochondria Different-Phenotype (%) [11]: 35% and 32% and 47%
Population Mitotic Cells (%) [11]: 29% and 26% and 40%
Population Normal (%) [11]: 97% and 95%
Population Pyknosed Nuclei (%) [11]: 16% and 23% and 22%
Population Tubulin-Different-Phenotype (%) [11]: 17% and 9% and 25%
Total Cell Count [11]: 234 and 596 and 634
Population Apoptotic (%) [12]: 35% and 38% and 33%
Population Fragmented Nuclei (%) [12]: 15% and 14% and 12%
Population Healthy Nuclei (%) [12]: 68% and 60%
Population Hoechst High Intensity Objects (%) [12]: 7% and 3%
Population Membrane Permeable-Phenotype (%) [12]: 6% and 18% and 17%
Population Mitochondria Different-Phenotype (%) [12]: 52% and 40% and 44%
Population Mitotic Cells (%) [12]: 64% and 61% and 66%
Population Normal (%) [12]: 92% and 96%
Population Pyknosed Nuclei (%) [12]: 15% and 17% and 28%
Population Tubulin-Different-Phenotype (%) [12]: 32% and 26% and 31%
Total Cell Count [12]: 113 and 78 and 158

Reference: ChEMBL document CHEMBL4689842, “EUbOPEN Chemogenomics Library wave 1” (2021)
